Experimental data published in ChEMBL document CHEMBL5705890, “Antitumor activity of an allosteric inhibitor of centromere-associated protein-E” (Proc Natl Acad Sci U S A, 2010).

Columns and labels:
NCI/ADR-RES = assay: Anticancer activity against human NCI/ADR-RES cells assessed as cell doubling measured for 72 hrs by DAPI staining based analysis; type: functional
SW1783 = assay: Anticancer activity against human SW1783 cells assessed as cell growth inhibition measured after 72 hrs by DAPI staining based analysis; type: functional
[1] = Anticancer activity against human SW579 cells assessed as cell doubling measured for 72 hrs by DAPI staining based analysis; type: functional
SK-NEP-1 = assay: Anticancer activity against human SK-NEP-1 cells assessed as cell doubling measured for 72 hrs by DAPI staining based analysis; type: functional
[2] = Anticancer activity against human RDES cells assessed as cell doubling measured for 72 hrs by DAPI staining based analysis; type: functional, RD-ES
NCI-H82 = assay: Anticancer activity against human NCI-H82 cells assessed as cell doubling measured for 72 hrs by DAPI staining based analysis; type: functional
HT-29 = assay: Antitumor activity against human HT-29 cells in xenograft model assessed as difference between median time to endpoint time of treated versus control group at 125 mg/kg; type: functional
SR = assay: Anticancer activity against human SR cells assessed as cell doubling measured for 72 hrs by DAPI staining based analysis; type: functional
MIA PaCa-2 = assay: Anticancer activity against human MIA PaCa-2 cells assessed as cell doubling measured for 72 hrs by DAPI staining based analysis; type: functional
[3] = Anticancer activity against human UM-SCC-12 cells assessed as cell doubling measured for 72 hrs by DAPI staining based analysis; type: functional
[4] = Anticancer activity against human COLO-704 cells assessed as cell growth inhibition measured after 72 hrs by DAPI staining based analysis; type: functional
Outline: (§1)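 Cells seeded, DAPI-stained DNA content of fixed cells read by imaging 24 h after seeding (T0), and again after a further 72 h exposure to a range of drug concentrations (T72). T72 values were normalized to T0. Curve fits gave the concentration producing 50% growth inhibition relative to T0 and Ymax (GI50).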

MV4-11 = assay: Anticancer activity against human MV4-11 cells assessed as cell doubling measured for 72 hrs by DAPI staining based analysis; type: functional
786-0 = assay: Anticancer activity against human 786-0 cells assessed as cell doubling measured for 72 hrs by DAPI staining based analysis; type: functional
[5] = Anticancer activity against human MJ cells assessed as cell doubling measured for 72 hrs by DAPI staining based analysis; type: functional
HepG2 = assay: Anticancer activity against human HepG2 cells assessed as cell growth inhibition measured after 72 hrs by DAPI staining based analysis; type: functional
MC-IXC = assay: Anticancer activity against human MC-IXC cells assessed as cell growth inhibition measured after 72 hrs by DAPI staining based analysis; type: functional
OVCAR-5 = assay: Anticancer activity against human OVCAR-5 cells assessed as cell growth inhibition measured after 72 hrs by DAPI staining based analysis; type: functional
FaDu = assay: Anticancer activity against human FaDu cells assessed as cell growth inhibition measured after 72 hrs by DAPI staining based analysis; type: functional; outline: as §1
HEC-1B cell line = assay: Anticancer activity against human HEC-1B cells assessed as cell growth inhibition measured after 72 hrs by DAPI staining based analysis; type: functional
COLO 205 [6] = assay: Antitumor activity against human COLO 205 cells in xenograft model assessed as difference between median time to endpoint time of treated versus control group at 62.5 mg/kg; type: functional
NCI-H1299 = assay: Antitumor activity against human NCI-H1299 cells in xenograft model assessed as difference between median time to endpoint time of treated versus control group at 62.5 mg/kg; type: functional
CAKI-2 = assay: Anticancer activity against human CAKI-2 cells assessed as cell doubling measured for 72 hrs by DAPI staining based analysis; type: functional
MDA-MB-468 = assay: Anticancer activity against human MDA-MB-468 cells assessed as cell growth inhibition measured after 72 hrs by DAPI staining based analysis; type: functional
[7] = Anticancer activity against human MV-522 cells assessed as cell doubling measured for 72 hrs by DAPI staining based analysis; type: functional
[8] = Anticancer activity against human MV-522 cells assessed as cell growth inhibition measured after 72 hrs by DAPI staining based analysis; type: functional; conditions: MV522
NCI-H460 = assay: Antitumor activity against human NCI-H460 cells in xenograft model assessed as tumor growth delay at 62.5 mg/kg relative to control; type: functional
A2780 = assay: Anticancer activity against human A2780 cells assessed as cell growth inhibition measured after 72 hrs by DAPI staining based analysis; type: functional
Outline: (§2)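 Cells were seeded and, after 24 h, DNA content was read as T0. Cells were then exposed to varying drug concentrations for a further 72 h (T72). Fixed cells were DAPI-stained and DNA content measured by automated imaging. T72 values were normalized to T0. GI50 is the concentration giving 50% growth inhibition between T0 and Ymax, obtained by curve fitting.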

SCC-25 = assay: Anticancer activity against human SCC-25 cells assessed as cell doubling measured for 72 hrs by DAPI staining based analysis; type: functional
HuT78 = assay: Anticancer activity against human HuT78 cells assessed as cell growth inhibition measured after 72 hrs by DAPI staining based analysis; type: functional
HPAF-II = assay: Anticancer activity against human HPAF-II cells assessed as cell doubling measured for 72 hrs by DAPI staining based analysis; type: functional
HT-1376 = assay: Anticancer activity against human HT-1376 cells assessed as cell growth inhibition measured after 72 hrs by DAPI staining based analysis; type: functional
WiDr = assay: Anticancer activity against human WiDr cells assessed as cell growth inhibition measured after 72 hrs by DAPI staining based analysis; type: functional
MC-CAR = assay: Anticancer activity against human MC-CAR cells assessed as cell growth inhibition measured after 72 hrs by DAPI staining based analysis; type: functional
SW872 = assay: Anticancer activity against human SW872 cells assessed as cell growth inhibition measured after 72 hrs by DAPI staining based analysis; type: functional
SW780 = assay: Anticancer activity against human SW780 cells assessed as cell doubling measured for 72 hrs by DAPI staining based analysis; type: functional
A204 = assay: Anticancer activity against human A204 cells assessed as cell growth inhibition measured after 72 hrs by DAPI staining based analysis; type: functional; outline: as §2
SNU-5 = assay: Anticancer activity against human SNU-5 cells assessed as cell doubling measured for 72 hrs by DAPI staining based analysis; type: functional
COLO 205 [9] = assay: Anticancer activity against human COLO 205 cells assessed as cell doubling measured for 72 hrs by DAPI staining based analysis; type: functional
NCI-H526 = assay: Anticancer activity against human NCI-H526 cells assessed as cell doubling measured for 72 hrs by DAPI staining based analysis; type: functional
RPMI-6666 = assay: Anticancer activity against human RPMI-6666 cells assessed as cell doubling measured for 72 hrs by DAPI staining based analysis; type: functional
MDA-MB-231 = assay: Anticancer activity against human MDA-MB-231 cells assessed as cell growth inhibition measured after 72 hrs by DAPI staining based analysis; type: functional
BC-3 = assay: Anticancer activity against human BC-3 cells assessed as cell doubling measured for 72 hrs by DAPI staining based analysis; type: functional

GI50 (SW1783): 34 nM
GI50 (HepG2): 31 nM
GI50 (OVCAR-5): 34 nM
GI50 (MDA-MB-468): 25 nM
GI50 (A2780): 13 nM
GI50 (HT-1376): 33 nM
GI50 (SW872): 37 nM
GI50 (MDA-MB-231): 5020 nM
SMILES: CC(C)Oc1ccc(C(=O)N[C@H](CNC(=O)CN(C)C)Cc2ccc(-c3cn4cccc([C@H](C)O)c4n3)cc2)cc1Cl [GSK-923295A]
Activity (NCI/ADR-RES): 2.47
Activity [1]: 1.41
Activity (SK-NEP-1): 1.74
Activity [2]: 1.32
Activity (NCI-H82): 2
Time (HT-29): 18 days
Activity (SR): 2.84
Activity (MIA PaCa-2): 3.72
Activity [3]: 1.78
GI50 [4]: 69 nM
Activity (MV4-11): 1.79
Activity (786-0): 2.59
Activity [5]: 3.39
GI50 (MC-IXC): 27 nM
GI50 (FaDu): 32 nM
GI50 (HEC-1B cell line): 28 nM
Time (COLO 205 [6]): 24.9 days
Time (NCI-H1299): 3.3 days
Activity (CAKI-2): 1.63
Activity [7]: 2.81
GI50 [8]: 48 nM
Activity (NCI-H460): 87%
Activity (SCC-25): 2.99
GI50 (HuT78): 40 nM
Activity (HPAF-II): 2.42
GI50 (WiDr): 18 nM
GI50 (MC-CAR): 86 nM
Activity (SW780): 2.73
GI50 (A204): 18 nM
Activity (SNU-5): 1.47
Activity (COLO 205 [9]): 3.3
Activity (NCI-H526): 1.49
Activity (RPMI-6666): 1.99
Activity (BC-3): 2.65
